Measurements: ChEMBL document CHEMBL2331274, “SAR based design of nicotinamides as a novel class of androgen receptor antagonists for prostate cancer” (J Med Chem, 2013)
The source made the active and inactive calls. The rule behind the calls is not given here.

Legend:
[1] = biological target: T1, Androgen receptor (Mus musculus) (UniProt P19091); test: Agonist activity at mouse androgen receptor at 10 uM after 24 hrs by cell-based luciferase reporter gene assay relative to control
T1 sequence (whole entry): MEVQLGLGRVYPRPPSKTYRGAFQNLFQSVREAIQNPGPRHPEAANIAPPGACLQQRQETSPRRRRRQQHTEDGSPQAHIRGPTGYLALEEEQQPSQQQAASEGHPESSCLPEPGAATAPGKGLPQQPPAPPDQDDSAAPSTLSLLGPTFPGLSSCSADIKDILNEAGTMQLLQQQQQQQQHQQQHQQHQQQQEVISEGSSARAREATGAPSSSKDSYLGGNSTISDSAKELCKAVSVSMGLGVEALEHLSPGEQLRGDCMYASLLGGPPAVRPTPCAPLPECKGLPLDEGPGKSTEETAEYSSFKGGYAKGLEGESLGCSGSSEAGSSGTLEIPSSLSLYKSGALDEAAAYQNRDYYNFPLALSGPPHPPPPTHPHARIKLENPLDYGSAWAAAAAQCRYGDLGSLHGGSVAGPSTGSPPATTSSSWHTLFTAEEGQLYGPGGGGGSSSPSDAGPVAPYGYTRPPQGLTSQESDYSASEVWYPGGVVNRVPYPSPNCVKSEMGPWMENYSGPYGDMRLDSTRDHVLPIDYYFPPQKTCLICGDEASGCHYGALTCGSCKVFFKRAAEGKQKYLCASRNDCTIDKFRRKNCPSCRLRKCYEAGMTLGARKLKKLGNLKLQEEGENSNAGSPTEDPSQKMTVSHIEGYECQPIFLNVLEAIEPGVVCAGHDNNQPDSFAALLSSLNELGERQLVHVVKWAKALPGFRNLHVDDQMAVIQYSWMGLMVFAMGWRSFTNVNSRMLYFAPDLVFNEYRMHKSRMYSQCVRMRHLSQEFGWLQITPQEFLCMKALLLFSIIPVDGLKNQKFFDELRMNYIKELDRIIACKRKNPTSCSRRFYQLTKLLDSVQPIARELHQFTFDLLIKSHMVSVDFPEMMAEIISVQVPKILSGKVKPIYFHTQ
How it was run: (§1)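 Transcriptional activity is expressed as a percentage after 10 μM compound, given alone for agonist mode or with 10 nM DHT for antagonist mode. Data are from triplicate experiments.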

PPC-1 = test: Cytotoxicity against human androgen-independent/AR-negative PPC1 cells after 3 days by MTS/PMS assay; type: functional, cell-based
Androgen receptor [2] = biological target: T2, Androgen receptor (Mus musculus, UniProt P19091); test: Displacement of [3H] ]5alpha-DHT from mouse androgen receptor expressed in monkey COS7 cells after 2 hrs by scintillation counting analysis; type: cell-based, COS-7
T2 sequence (P19091 whole entry): T1 sequence (whole entry)

[3] = biological target: T3, Androgen receptor (Homo sapiens) (UniProt P10275); test: Inhibition of DHT-induced androgen receptor-mediated GFP-AR protein nuclear translocation in human PPC1 cells at 10 uM after 1 hr by DAPI staining-based fluorescence microscopic analysis; type: cell-based; conditions: PPC-1
T3 sequence (whole entry): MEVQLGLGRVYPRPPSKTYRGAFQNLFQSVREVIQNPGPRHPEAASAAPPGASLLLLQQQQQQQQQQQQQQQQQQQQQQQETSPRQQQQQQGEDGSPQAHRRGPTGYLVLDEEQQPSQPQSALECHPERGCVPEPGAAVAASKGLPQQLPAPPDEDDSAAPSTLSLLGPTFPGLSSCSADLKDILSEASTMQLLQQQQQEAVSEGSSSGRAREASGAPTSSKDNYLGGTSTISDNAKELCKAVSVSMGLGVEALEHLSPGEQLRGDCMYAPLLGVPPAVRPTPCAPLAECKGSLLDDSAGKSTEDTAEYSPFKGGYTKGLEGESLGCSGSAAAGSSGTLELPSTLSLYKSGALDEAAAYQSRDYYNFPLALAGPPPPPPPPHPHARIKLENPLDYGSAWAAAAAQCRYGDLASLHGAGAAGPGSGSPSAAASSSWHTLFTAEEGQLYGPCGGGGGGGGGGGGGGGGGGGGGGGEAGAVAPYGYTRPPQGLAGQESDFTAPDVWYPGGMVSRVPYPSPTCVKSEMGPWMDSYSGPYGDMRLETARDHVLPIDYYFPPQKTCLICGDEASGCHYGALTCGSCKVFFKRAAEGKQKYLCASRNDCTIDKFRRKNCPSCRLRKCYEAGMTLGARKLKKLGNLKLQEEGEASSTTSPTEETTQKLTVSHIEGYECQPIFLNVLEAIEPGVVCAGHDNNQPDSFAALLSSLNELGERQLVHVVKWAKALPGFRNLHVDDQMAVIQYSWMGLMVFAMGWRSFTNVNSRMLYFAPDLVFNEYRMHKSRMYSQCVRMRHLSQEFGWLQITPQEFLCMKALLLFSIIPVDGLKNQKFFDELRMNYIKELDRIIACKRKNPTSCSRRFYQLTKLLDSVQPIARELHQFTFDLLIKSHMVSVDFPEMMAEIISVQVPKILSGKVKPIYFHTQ

LNCaP [4] = test: Cytotoxicity against human androgen-dependent LNCAP cells at 10 uM after 7 days by MTS/PMS assay relative to control; type: functional
[5] = biological target: T1, Androgen receptor (Mus musculus); test: Antagonist activity against mouse androgen receptor assessed as reduction of 10 nM DHT-induced transcriptional activity at 10 uM after 24 hrs by cell-based luciferase reporter gene assay relative to control; how it was run: as §1
[6] = biological target: T3, Androgen receptor (Homo sapiens); test: Inhibition of androgen receptor-mediated SRC2 coactivator recruitment in human PPC1 cells at 10 uM after 1 hr by DAPI staining-based fluorescence microscopic analysis; type: cell-based; conditions: PPC-1
Androgen receptor [7] = biological target: T2, Androgen receptor; test: Antagonist activity at mouse androgen receptor assessed as inhibition of transactivation after 24 hrs by cell-based luciferase reporter gene assay
MEF = test: Cytotoxicity against mouse MEF cells at 10 uM after 4 days by MTS/PMS assay; type: cell-based; conditions: 96 h
LNCaP [8] = test: Cytotoxicity against human androgen-dependent LNCAP cells after 6 days by MTS/PMS assay; type: functional, cell-based; conditions: 144 h
[9] = biological target: T3, Androgen receptor (Homo sapiens); test: Inhibition of androgen receptor-mediated SRC1 coactivator recruitment in human PPC1 cells at 10 uM after 1 hr by DAPI staining-based fluorescence microscopic analysis; type: cell-based; conditions: PPC-1
[10] = (§2) Cytotoxicity against human androgen-independent/AR-positive C4-2 cells […] after 4 days by MTS/PMS assay; type: functional, cell-based; conditions: LNCaP C4-2, 96 h
LNCaP C4-2 = test: as §2; type: functional, cell-based

## COc1ccc2c(c1OC)CCN(c1ccc(C(=O)Nc3cccc(C)n3)cn1)C2
[1]
  Activity: 4.7%
PPC-1
  Activity: inactive
Androgen receptor [2]
  Ki: 25600 nM
[3]
  inhibition: Active
LNCaP [4]; 168 h, read-out: GI
  inhibition of growth at 10 µM: 90%
[5]
  inhibition: 95.6%
[6]
  inhibition: Active
Androgen receptor [7]
  IC50: 990 nM
MEF
  Activity: Non-toxic
LNCaP [8]
  IC50: 680 nM
[9]
  inhibition: Active
[10]
  IC50: 2500 nM

## Cc1cccc(NC(=O)c2ccc(N3CCc4ccccc4C3)nc2)n1
[1]
  Activity: 3%
PPC-1
  Activity: inactive
Androgen receptor [2]
  Ki: 1460 nM
LNCaP [4]
  growth inhibition (GI): Active
[5]
  inhibition: 89.9%
[6]
  inhibition: Active
Androgen receptor [7]
  IC50: 4450 nM
[9]
  inhibition: Active
LNCaP C4-2
  growth inhibition (GI): Active
